Active and inactive are the calls of the source. The calls are words filed in the database; no cut-off is given here.
Assays:
PBMC [1] = assay: Induction of IFNalpha production in human PBMC at 1 uM; format: functional
Outline: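 Donor PBMC from blood bank isolated over Ficoll-Hypaque and kept in RPMI 1640 with 10% FBS, L-glutamine and penicillin/streptomycin. 10⁶ cells/well were stimulated with compound at single final concentration for 24 h (37 °C, 5% CO₂). Supernatant IFN-α was measured by Luminex multicytokine bead kit. Values are a composite across several healthy donors.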

PBMC [2] = assay: Induction of IFNalpha production in human PBMC; format: functional, cell-based
Outline: (§1)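 Ficoll-Hypaque-isolated human PBMC were held in RPMI 1640 with 10% FBS, L-glutamine and pen/strep, 10⁶ cells/well. They were treated for 24 h with a compound dilution series going down to 10 nM. Supernatant IFN-α was read by Luminex bead assay. Data are a composite of three donors. EC₅₀ came from non-linear regression curve fit.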

PBMC [3] = assay: Maximal IFNalpha production in human PBMC at 10 uM; format: functional; outline: as §1
Macrophage [4] = assay: Induction of TNFalpha production in macrophages of TLR7 knockout mouse; format: functional, cell-based
Macrophage [5] = assay: Induction of IL6 production in macrophages of TLR7 knockout mouse; format: functional, cell-based
Macrophage [6] = assay: Induction of IL12 production in macrophages of TLR7 knockout mouse; format: functional, cell-based

Row | Structure (SMILES) | Activity (PBMC [1]) | EC50 (PBMC [2]) | Activity (PBMC [3]) | Activity (Macrophage [4]) | Activity (Macrophage [5]) | Activity (Macrophage [6])
1 | CCCNc1nc2c(N)nc(OCCOC)nc2n1Cc1ccccc1 | 8.8 pg/mL | – | – | – | – | –
2 | CCNc1nc2c(N)nc(OCCOC)nc2n1Cc1ccccc1 | 80.3 pg/mL | 4.42 µM | 141 pg/mL | inactive | inactive | inactive
3 | COCCOc1nc(N)c2[nH]c(=O)n(Cc3ccccc3)c2n1 | 418 pg/mL | 0.14 µM | 220 pg/mL | – | – | –
4 | COCCOc1nc(N)c2nc(NCCO)n(Cc3ccccc3)c2n1 | 99.21 pg/mL | 5.33 µM | 168 pg/mL | inactive | inactive | inactive
5 | COCCOc1nc(N)c2nc(NCCN3CCOCC3)n(Cc3ccccc3)c2n1 | 110.48 pg/mL | 0.79 µM | 176 pg/mL | inactive | inactive | inactive
6 | CCCCNc1nc2c(N)nc(OCCOC)nc2n1Cc1ccccc1 | 0.73 pg/mL | – | – | – | – | –
7 | COCCOc1nc(N)c2nc(NCCCO)n(Cc3ccccc3)c2n1 | 113.18 pg/mL | 3.2 µM | 206 pg/mL | inactive | inactive | inactive
8 | COCCOc1nc(N)c2nc(NCCc3ccccc3)n(Cc3ccccc3)c2n1 | 1.33 pg/mL | – | – | – | – | –
9 | COCCOc1nc(N)c2nc(NN)n(Cc3ccccc3)c2n1 | 0.21 pg/mL | – | – | – | – | –
10 | COCCOc1nc(N)c2nc(N3CCOCC3)n(Cc3ccccc3)c2n1 | 0.41 pg/mL | – | – | – | – | –
11 | COCCOc1nc(N)c2nc(N(CCO)CCO)n(Cc3ccccc3)c2n1 | 0.82 pg/mL | – | – | – | – | –
12 | COCCOc1nc(N)c2nc(N)n(Cc3ccccc3)c2n1 | – | > 10 µM | 132 pg/mL | – | – | –
13 | CCOC(=O)Nc1nc2c(N)nc(OCCOC)nc2n1Cc1ccccc1 | 1.03 pg/mL | – | – | – | – | –
